Experimental data published in ChEMBL document CHEMBL3352599, “Radiosynthesis and biological evaluation of a novel enoyl-ACP reductase inhibitor for Staphylococcus aureus” (Eur J Med Chem, 2014).

How the values were obtained:
[1] = Drug uptake in healthy thigh of Swiss Webster thigh infected mouse model infected with methicillin-resistant Staphylococcus aureus BAA1762 at 3.7 MBq, iv after 30 mins; format: ADME, organism-based, Thigh muscle; details: in vivo, 0.5 h
Outline: (§1)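 Neutropenic mice (ip cyclophosphamide) given 5×10^5 MRSA cells into the left thigh muscle. [11C]-label given into the lateral tail vein in ethanol/saline (1/3) under isoflurane, then mice recovered and moved freely. Killed by cervical dislocation; muscle from both thighs and blood collected, weighed and well-counted. Reported as %ID/g, mean ± SD, n=3.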

[2] = test system: Blood; test: Drug uptake in blood of healthy Swiss Webster mouse at 3.7 MBq, iv after 20 mins; format: ADME, organism-based; details: in vivo
Outline: (§2)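 Uninfected control mice. [11C]-label given into the lateral tail vein in ethanol/saline (1/3) under isoflurane, then mice recovered and moved freely. Killed by cervical dislocation; blood taken by cardiac puncture, spleen, lung, liver and kidney excised, weighed and well-counted. Reported as %ID/g, mean ± SD, n=3.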

[3] = Drug uptake in infected thigh of Swiss Webster thigh infected mouse model infected with methicillin-resistant Staphylococcus aureus BAA1762 at 3.7 MBq, iv after 30 mins; format: ADME, organism-based, Thigh muscle; details: in vivo, 0.5 h; outline: as §1
[4] = test system: Kidney; test: Drug uptake in kidney of healthy Swiss Webster mouse at 3.7 MBq, iv after 60 mins; format: ADME, organism-based; details: in vivo, 1 h; outline: as §2
[5] = test system: Liver; test: Drug uptake in liver of Swiss Webster systemic infected mouse model infected with methicillin-resistant Staphylococcus aureus BAA1762 at 3.7 MBq, iv after 60 mins; format: ADME, organism-based; details: in vivo, 1 h
Outline: as §2, with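 “Neutropenic mice (ip cyclophosphamide) infected ip with 2×10^7 MRSA cells.” for “Uninfected control mice.”, “organs” for “spleen, lung, liver and kidney”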

[6] = test system: Blood; test: Drug uptake in blood of Swiss Webster systemic infected mouse model infected with methicillin-resistant Staphylococcus aureus BAA1762 at 3.7 MBq, iv after 40 mins; format: ADME, organism-based; details: in vivo
Outline: as §2, with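 “Neutropenic mice (ip cyclophosphamide) infected ip with 2×10^7 MRSA cells.” for “Uninfected control mice.”, “organs” for “spleen, lung, liver and kidney”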

[7] = test system: Lung; test: Drug uptake in lung of Swiss Webster systemic infected mouse model infected with methicillin-resistant Staphylococcus aureus BAA1762 at 3.7 MBq, iv after 40 mins; format: ADME, organism-based; details: in vivo
Outline: as §2, with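 “Neutropenic mice (ip cyclophosphamide) infected ip with 2×10^7 MRSA cells.” for “Uninfected control mice.”, “organs” for “spleen, lung, liver and kidney”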

[8] = test system: Lung; test: Drug uptake in lung of Swiss Webster systemic infected mouse model infected with methicillin-resistant Staphylococcus aureus BAA1762 at 3.7 MBq, iv after 20 mins; format: ADME, organism-based; details: in vivo
Outline: as §2, with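 “Neutropenic mice (ip cyclophosphamide) infected ip with 2×10^7 MRSA cells.” for “Uninfected control mice.”, “organs” for “spleen, lung, liver and kidney”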

[9] = test system: Kidney; test: Drug uptake in kidney of healthy Swiss Webster mouse at 3.7 MBq, iv after 40 mins; format: ADME, organism-based; details: in vivo; outline: as §2
[10] = test system: Blood; test: Drug uptake in blood of healthy Swiss Webster mouse at 3.7 MBq, iv after 40 mins; format: ADME, organism-based; details: in vivo; outline: as §2
[11] = test system: Lung; test: Drug uptake in lung of healthy Swiss Webster mouse at 3.7 MBq, iv after 20 mins; format: ADME, organism-based; details: in vivo; outline: as §2
[12] = test system: Kidney; test: Drug uptake in kidney of healthy Swiss Webster mouse at 3.7 MBq, iv after 20 mins; format: ADME, organism-based; details: in vivo; outline: as §2
[13] = test system: Spleen; test: Drug uptake in spleen of healthy Swiss Webster mouse at 3.7 MBq, iv after 60 mins; format: ADME, organism-based; details: in vivo, 1 h; outline: as §2
[14] = test system: Liver; test: Drug uptake in liver of healthy Swiss Webster mouse at 3.7 MBq, iv after 20 mins; format: ADME, organism-based; details: in vivo; outline: as §2
[15] = test system: Blood; test: Drug uptake in blood of Swiss Webster systemic infected mouse model infected with methicillin-resistant Staphylococcus aureus BAA1762 at 3.7 MBq, iv after 20 mins; format: ADME, organism-based; details: in vivo
Outline: as §2, with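 “Neutropenic mice (ip cyclophosphamide) infected ip with 2×10^7 MRSA cells.” for “Uninfected control mice.”, “organs” for “spleen, lung, liver and kidney”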

[16] = Drug uptake in infected thigh of Swiss Webster thigh infected mouse model infected with methicillin-resistant Staphylococcus aureus BAA1762 at 3.7 MBq, iv after 15 mins; format: ADME, organism-based, Thigh muscle; details: in vivo, 0.25 h; outline: as §1
[17] = test system: Blood; test: Drug uptake in blood of Swiss Webster systemic infected mouse model infected with methicillin-resistant Staphylococcus aureus BAA1762 at 3.7 MBq, iv after 60 mins; format: ADME, organism-based; details: in vivo, 1 h
Outline: as §2, with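 “Neutropenic mice (ip cyclophosphamide) infected ip with 2×10^7 MRSA cells.” for “Uninfected control mice.”, “organs” for “spleen, lung, liver and kidney”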

[18] = test system: Liver; test: Drug uptake in liver of Swiss Webster systemic infected mouse model infected with methicillin-resistant Staphylococcus aureus BAA1762 at 3.7 MBq, iv after 20 mins; format: ADME, organism-based; details: in vivo
Outline: as §2, with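 “Neutropenic mice (ip cyclophosphamide) infected ip with 2×10^7 MRSA cells.” for “Uninfected control mice.”, “organs” for “spleen, lung, liver and kidney”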

[19] = test system: Lung; test: Drug uptake in lung of healthy Swiss Webster mouse at 3.7 MBq, iv after 60 mins; format: ADME, organism-based; details: in vivo, 1 h; outline: as §2
[20] = test system: Blood; test: Drug uptake in blood of Swiss Webster thigh infected mouse model infected with methicillin-resistant Staphylococcus aureus BAA1762 at 3.7 MBq, iv after 60 mins; format: ADME, organism-based; details: in vivo, 1 h; outline: as §1
[21] = test system: Lung; test: Drug uptake in lung of Swiss Webster systemic infected mouse model infected with methicillin-resistant Staphylococcus aureus BAA1762 at 3.7 MBq, iv after 60 mins; format: ADME, organism-based; details: in vivo, 1 h
Outline: as §2, with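 “Neutropenic mice (ip cyclophosphamide) infected ip with 2×10^7 MRSA cells.” for “Uninfected control mice.”, “organs” for “spleen, lung, liver and kidney”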

For `CCCCCCc1ccc(Oc2ccccc2[11C]#N)c(O)c1`, which Drug uptake [1] is on record?
The Drug uptake was 0.63 %ID/cc.

What about the Drug uptake [2] of the same compound?
Its Drug uptake is 0.64 %ID/cc.

What about the Drug uptake [3] of the same compound?
Its Drug uptake is 0.54 %ID/cc.

And the Drug uptake [4]?
The Drug uptake was 0.93 %ID/cc.

What about the Drug uptake [5] of the same compound?
The Drug uptake was 7.31 %ID/cc.

What about the Drug uptake [6] of the same compound?
Its Drug uptake is 0.38 %ID/cc.

What about the Drug uptake [7] of the same compound?
The Drug uptake was 1.78 %ID/cc.

And the Drug uptake [8]?
The Drug uptake was 3.28 %ID/cc.

What about the Drug uptake [9] of the same compound?
The Drug uptake was 1.41 %ID/cc.

And the Drug uptake [10]?
The Drug uptake was 0.41 %ID/cc.

And the Drug uptake [11]?
The Drug uptake was 3.19 %ID/cc.

What about the Drug uptake [12] of the same compound?
The Drug uptake was 2.22 %ID/cc.

And the Drug uptake [13]?
Its Drug uptake is 0.19 %ID/cc.

What about the Drug uptake [14] of the same compound?
The Drug uptake was 11.79 %ID/cc.

And the Drug uptake [15]?
The Drug uptake was 0.67 %ID/cc.

And the Drug uptake [16]?
The Drug uptake was 0.89 %ID/cc.

And the Drug uptake [17]?
Its Drug uptake is 0.44 %ID/cc.

And the Drug uptake [18]?
The Drug uptake was 11.18 %ID/cc.

What about the Drug uptake [19] of the same compound?
The Drug uptake was 1.32 %ID/cc.

And the Drug uptake [20]?
Its Drug uptake is 0.26 %ID/cc.

And the Drug uptake [21]?
The Drug uptake was 2.01 %ID/cc.
